Among the data in ChEMBL document CHEMBL2311429, “Design, synthesis and crystallographic analysis of nitrile-based broad-spectrum peptidomimetic inhibitors for coronavirus 3C-like proteases” (Eur J Med Chem, 2013) are IC50 and inhibition values, retold here.

Assay [1] concerns the target Replicase polyprotein 1ab (Severe acute respiratory syndrome-related coronavirus, UniProt P0C6X7). Put plainly: Inhibition of SARS coronavirus 3C-like protease pretreated for 5 mins before substrate addition by fluorimetry.
Assay [2] deals with T1, Caspase-3 (Homo sapiens) (UniProt P42574).
T1 sequence (whole entry): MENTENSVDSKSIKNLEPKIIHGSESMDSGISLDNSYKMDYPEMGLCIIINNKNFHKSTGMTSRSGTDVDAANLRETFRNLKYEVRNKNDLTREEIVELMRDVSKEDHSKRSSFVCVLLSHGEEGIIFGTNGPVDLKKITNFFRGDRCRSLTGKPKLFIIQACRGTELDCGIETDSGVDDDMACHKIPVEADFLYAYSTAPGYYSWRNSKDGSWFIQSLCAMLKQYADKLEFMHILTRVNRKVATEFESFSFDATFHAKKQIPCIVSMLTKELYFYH
Put plainly: Inhibition of caspase3 (unknown origin) using Ac-DEVD-pNA as substrate at 0.5 to 256 uM after 90 mins by spectrophotometry.

Assay [3] in a line: Inhibition of […] bronchitis virus 3C-like protease pretreated for 5 mins before substrate addition by fluorimetry. Summed up: (§1)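 3CL protease (0.5-1 μM) preincubated 5 min with inhibitor (0.5-256 μM), then 35 μM fluorescent-protein substrate added; cleavage followed by fluorescence. IC50 from four-parameter logistic fit of activity versus inhibitor concentration.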

Assay [4] in a line: Inhibition of human coronavirus HKU1 3C-like protease pretreated for 5 mins before substrate addition by fluorimetry. The gist of the method: as §1
Assay [5] is described as follows: Inhibition of human coronavirus OC43 3C-like protease pretreated for 5 mins before substrate addition by fluorimetry. Summed up:
as §1

Assay [6] in a line: Inhibition of human coronavirus […] 3C-like protease pretreated for 5 mins before substrate addition by fluorimetry. Also on record: species or system Human coronavirus 229E. Summed up: as §1

Activity calls are given as the source filed them. No cut-off for these calls is given here.

With `Cc1cc(C(=O)N[C@@H](C)C(=O)N[C@H](C(=O)N[C@@H](CC(C)C)C(=O)N[C@H](C#N)CCC(N)=O)C(C)C)no1`, the IC50 (commonly the concentration that gives 50% inhibition) in assay [1] came out at 49 µM.

As for `CC(C)C[C@H](NC(=O)[C@@H](NC(=O)[C@H](C)NC(=O)[C@H](CO)NC(=O)[C@@H](NC(=O)OCc1ccccc1)[C@@H](C)O)C(C)C)C(=O)N[C@H](C#N)CCC(N)=O`, the half-maximal inhibitory concentration (IC50) in assay [1] amounted to 39 µM.

For the compound `CC(C)C[C@H](NC(=O)[C@@H](NC(=O)[C@H](C)NC(=O)OCc1ccccc1)C(C)C)C(=O)N[C@H](C#N)CCC(N)=O`, the inhibition result in assay [2] was “inactive”. The concentration for half-maximal inhibition (IC50) in assay [3], in assay [4], in assay [5] and in assay [6] was 1.3 µM each time.
